This note sets out measurements from PMC2741613 (Journal of the American Chemical Society, 2009).

Assay [1] has as its system tyrosine phosphorylation of EGFR in PTP1B−/− mouse embryo fibroblast cells. The assay is described as follows: EGF-stimulated EGFR phosphorylation in cells. Type of assay: cell-based. To be noted: 2 hr, then EGF 2 ng/ml 10 min, relative to DMSO. Put shortly: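 PTP1B−/− mouse embryo fibroblasts were given test compound for 2 hr, then EGF 2 ng/mL for 10 min. Lysis in HEPES pH 7.4 buffer with pervanadate, fluoride and protease inhibitors, cleared at 15,000 rpm for 10 min, protein by BCA. EGFR immunoprecipitated from 1 mg lysate (4 °C, 2 h; protein A/G 2 h). SDS-PAGE, anti-pTyr immunoblot, ECL detection.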

The target of another assay is T1, VHX (Homo sapiens, UniProt Q9NRW4).
T1 sequence (Q9NRW4 1-184): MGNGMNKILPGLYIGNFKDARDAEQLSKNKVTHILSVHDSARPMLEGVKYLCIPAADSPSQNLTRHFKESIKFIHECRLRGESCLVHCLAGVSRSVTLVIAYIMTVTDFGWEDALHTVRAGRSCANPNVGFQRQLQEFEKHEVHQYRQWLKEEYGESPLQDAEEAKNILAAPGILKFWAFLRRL
The assay is described as follows: PTP activity assay with pNPP, VHX. The format is biochemical. Put shortly:
(§1)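 Reactions started by adding enzyme to mixtures with various pNPP and test-compound concentrations. Rates were fitted with an enzyme-kinetics model for Ki.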

The next assay deals with T2, PTP-Meg2 (Homo sapiens, UniProt P43378).
T2 sequence (P43378 1-593): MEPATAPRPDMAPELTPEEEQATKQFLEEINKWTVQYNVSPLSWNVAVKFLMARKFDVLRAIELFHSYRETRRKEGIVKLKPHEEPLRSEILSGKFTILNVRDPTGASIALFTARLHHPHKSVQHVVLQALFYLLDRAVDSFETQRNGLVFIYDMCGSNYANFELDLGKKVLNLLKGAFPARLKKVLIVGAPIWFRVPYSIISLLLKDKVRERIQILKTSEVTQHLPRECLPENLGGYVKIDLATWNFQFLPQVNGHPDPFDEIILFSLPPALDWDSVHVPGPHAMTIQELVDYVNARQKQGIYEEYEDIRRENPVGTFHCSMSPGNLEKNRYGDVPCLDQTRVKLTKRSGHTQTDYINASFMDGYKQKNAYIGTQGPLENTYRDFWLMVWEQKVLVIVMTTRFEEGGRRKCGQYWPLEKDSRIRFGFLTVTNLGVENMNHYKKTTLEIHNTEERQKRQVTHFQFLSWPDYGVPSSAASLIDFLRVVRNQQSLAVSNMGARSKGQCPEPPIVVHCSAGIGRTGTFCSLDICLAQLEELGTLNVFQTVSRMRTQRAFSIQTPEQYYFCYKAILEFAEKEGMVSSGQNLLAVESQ
The assay is described as follows: PTP activity assay with pNPP, PTP-Meg2. The format is biochemical. In outline: as §1

For another assay, the target named is T3, PTP1B (Homo sapiens, UniProt P18031).
T3 sequence (P18031 1-435): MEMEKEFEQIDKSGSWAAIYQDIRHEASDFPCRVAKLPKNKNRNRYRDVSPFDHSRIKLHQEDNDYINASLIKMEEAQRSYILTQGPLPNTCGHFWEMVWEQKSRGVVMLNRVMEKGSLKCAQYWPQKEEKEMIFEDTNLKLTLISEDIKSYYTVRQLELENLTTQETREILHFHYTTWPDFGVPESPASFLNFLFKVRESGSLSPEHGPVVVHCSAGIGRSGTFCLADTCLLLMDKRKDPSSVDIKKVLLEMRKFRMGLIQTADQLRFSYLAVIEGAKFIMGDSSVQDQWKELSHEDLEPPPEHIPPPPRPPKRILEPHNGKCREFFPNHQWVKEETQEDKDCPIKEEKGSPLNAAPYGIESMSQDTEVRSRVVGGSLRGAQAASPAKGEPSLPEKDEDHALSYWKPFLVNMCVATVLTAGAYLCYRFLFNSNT
The assay is described as follows: PTP activity assay with pNPP, PTP1B. The format is biochemical. In outline:
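Reactions started by adding enzyme (2 nM final) to mixtures with varied pNPP and varied test compound. Rates fitted with an enzyme-kinetics model to give Ki and mode of inhibition.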

The subject of assay [2] is pSrc527 in PTP1B−/− mouse embryo fibroblast cells. The assay is described as follows: Src phosphorylation at Tyr527 in cells. Type of assay: cell-based. To be noted: treated for two hours, various concentrations. In outline:
(§2)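 PTP1B−/− mouse embryo fibroblasts at 80% confluence were exposed to test compound for two hours, then lysed and cleared at 15,000 rpm for 10 min. 30 μg total protein run on SDS-PAGE and blotted to PVDF. Probed with anti-pSrc416, anti-pSrc527 and anti-Src antibodies, HRP-conjugated secondaries.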

A further assay addresses T4, TC-PTP (Homo sapiens, UniProt P17706).
T4 sequence (P17706 1-415): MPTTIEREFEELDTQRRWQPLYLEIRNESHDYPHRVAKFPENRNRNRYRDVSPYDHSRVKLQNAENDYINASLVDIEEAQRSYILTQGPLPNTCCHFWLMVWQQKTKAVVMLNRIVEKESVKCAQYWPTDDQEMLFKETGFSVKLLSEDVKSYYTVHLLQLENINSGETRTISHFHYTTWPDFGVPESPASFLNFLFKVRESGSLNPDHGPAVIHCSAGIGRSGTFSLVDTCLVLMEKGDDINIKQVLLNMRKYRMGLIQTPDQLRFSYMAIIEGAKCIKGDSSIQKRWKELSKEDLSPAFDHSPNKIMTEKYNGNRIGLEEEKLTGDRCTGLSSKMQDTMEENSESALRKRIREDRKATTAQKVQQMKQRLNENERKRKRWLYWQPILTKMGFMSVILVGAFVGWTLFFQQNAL
The assay is described as follows: TC-PTP-catalyzed pNPP hydrolysis inhibition. The format is biochemical. In outline: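 IC50: enzyme added last (10 nM or 0.4 nM final) to 2 mM pNPP (Km) plus varied test compound, 30 min at room temperature, NaOH quench, A405. Reversibility: enzyme preincubated with test compound 30 min before pNPP. Mode/Ki: 0.4 nM enzyme, varied pNPP and inhibitor, kinetic fit.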

Assay [3] concerns pSrc416 in PTP1B−/− mouse embryo fibroblast cells. The assay is described as follows: Src phosphorylation at Tyr416 in cells. Type of assay: cell-based. To be noted: treated for two hours, various concentrations. In outline:
as §2

The Ki is the equilibrium dissociation constant of an inhibitor or competing ligand from its target. Lower therefore signals tighter binding.

A value given as a limit tells only on which side of the number the result lay.

Take `CCc1ccc(C(=O)NCCCC[C@H](NC(=O)[C@H](Cc2ccc(C(F)(F)P(=O)(O)O)cc2)NC(=O)[C@H](Cc2ccccc2)NC(=O)CO[C@H]2C[C@@H](C)CC[C@@H]2C(C)C)C(N)=O)cc1` [Compound 8]: the “increase in EGFR phosphorylation” value in assay [1] (5 nM) is on record as roughly 2 fold; in assay [1] (50 nM) it was 5.0 fold. In addition, the Ki at VHX is greater than 1000 nM; at PTP-Meg2 it was greater than 1000 nM; at PTP1B (PTP1B) it was 34 ± 2.8 nM; at TC-PTP (TC-PTP, pNPP substrate), 4.3 ± 0.2 nM. The “selectivity for TC-PTP over PTP1B” value at PTP1B (TC-PTP versus PTP1B) stood at 8 fold. For the same compound, in assay [2], the “effect on pSrc527 phosphorylation” value is on record as “no significant change”. In addition, on TC-PTP (IC50 without or with 30 min preincubation), the “reversibility of TC-PTP inhibition” value is on record as “reversible”. Moreover, the “mode of TC-PTP inhibition” value on TC-PTP (Lineweaver-Burk analysis, pNPP) is “competitive”. In addition, the “effect on pSrc416 phosphorylation” value in assay [3] is recorded as “dose-dependent increase”.
